{"data": "Published values pooled from the literature", "target": "5'-AMP-activated protein kinase catalytic subunit alpha-2 (PRKAA2, Homo sapiens, UniProt P54646)", "note": "Compare with care: the assays were run in different laboratories."}
{"SMILES": "Cc1ccc(C(=O)Nc2ccc(CN3CCN(C)CC3)c(C(F)(F)F)c2)cc1C#Cc1cnc2cccnn12", "assay": "enzyme activity", "conditions": "23.5 nM", "endpoint": "remaining activity", "result": "99%"}
{"SMILES": "CN([C@@H]1CCc2c(CC(=O)O)c3cc(S(C)(=O)=O)ccc3n2C1)S(=O)(=O)c1ccc(F)cc1", "assay": "cell-free assay, competition with immobilised ligand", "conditions": "1 µM", "endpoint": "remaining binding", "result": "100%"}
{"SMILES": "COc1cccc2c(NCc3ccccc3)nc(-n3c(N)nc4ccccc43)nc12", "assay": "target engagement in cells, inhibitor, chemoproteomics", "conditions": "20 mM", "endpoint": "inhibition", "result": "11.9%"}
{"SMILES": "CN1CC(Oc2cnc(C#N)cc2-c2ccn3nc(NC(=O)C4CC4)cc3c2)C1", "assay": "enzyme activity, inhibitor", "conditions": "1 µM", "endpoint": "inhibition", "result": "3%"}
{"SMILES": "Cc1ccc(C(=O)NCc2ccsc2)cc1C#Cc1cn(C(C)C)c2ncnc(N)c12", "assay": "enzyme activity, inhibitor", "conditions": "1 µM", "endpoint": "activity vs control", "result": "80%"}
{"SMILES": "O=C(O)c1cc(-c2ccc(C3CCNCC3)cc2)c2ccc(-c3ccc(C(F)(F)F)cc3)cc2c1", "assay": "cell-free assay, competition with immobilised ligand", "conditions": "1 µM", "endpoint": "remaining binding", "result": "100%"}
{"SMILES": "CCCS(=O)(=O)Nc1ccc(F)c(C(=O)c2c[nH]c3ncc(-c4ccc(Cl)cc4)cc23)c1F", "assay": "enzyme activity, inhibitor", "conditions": "1 µM", "endpoint": "inhibition", "result": "< 20%"}
{"SMILES": "c1ccc(CNc2nc(N3CCOc4ccccc43)nc3c2CCCC3)cc1", "assay": "target engagement in cells, inhibitor, chemoproteomics", "conditions": "20 mM", "endpoint": "inhibition", "result": "-6.2%"}
{"SMILES": "CC(=O)N1CCC(c2ccc(C(=O)NC3=NCCN3)cc2C(F)(F)F)CC1", "assay": "cell-free assay, competition with immobilised ligand", "conditions": "1 µM", "endpoint": "remaining binding", "result": "100%"}
{"SMILES": "COc1cc(-c2cc(-c3ccc(N4CCNCC4)cc3)cnc2C)cc(OC)c1OC", "assay": "enzyme activity, inhibitor", "conditions": "0.1 µM", "endpoint": "inhibition", "result": "1%"}
{"SMILES": "O=C(O)[C@H]1[C@H](Cn2nnc3ccccc3c2=O)CC[C@@H]1C(=O)c1ccc(OCCC2CCOCC2)cc1", "assay": "cell-free assay, competition with immobilised ligand", "conditions": "1 µM", "endpoint": "remaining binding", "result": "100%"}
{"SMILES": "CCCOc1ccc(OC)c(F)c1C(=O)c1ccc(C(=O)N[C@@H]2CNC[C@H]2NC(=O)c2ccc3[nH]ncc3c2)cc1", "assay": "enzyme activity, inhibitor", "conditions": "50 nM", "endpoint": "remaining activity", "result": "51%"}
